# Test results from PMC9401512 (Clinical Cancer Research, 2021).
# Marks after values point to notes of the source that are not given here.
# What was measured:
# [1] = LSZ102 clinical pharmacokinetics; assay type: in vivo, human
# [2] = system: adults with ER-positive breast cancer; test: Adverse events, serious AEs, deaths, discontinuations; assay type: in vivo, human
# Outline: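 Open-label phase I/Ib escalation in adults with ER-positive advanced breast cancer. Oral test compound was given once or twice daily, alone or with one of two partner agents, in continuous 28-day cycles. AEs were defined and graded per CTCAE v4.03. The safety set was treated participants with ≥1 valid postbaseline safety assessment. Fed/fasted data were pooled.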
# [3] = system: ER-positive breast cancer; test: Investigator-assessed clinical response; assay type: in vivo, human
# Outline: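 Local investigator assessed response per RECIST v1.1 in all participants receiving ≥1 dose. ORR = confirmed CR+PR. CBR = CR+PR plus SD or non-CR/non-PD maintained ≥24 weeks. PFS was estimated by Kaplan–Meier. Data were grouped by total daily dose, pooling fed, fasted and food-independent dosing.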
# [4] = system: adults with ER-positive breast cancer; test: Dose-limiting toxicities in the first 28-day treatment cycle; assay type: in vivo, human
# [5] = cited from earlier work
# ER protein = test: Paired biopsy ER protein by IHC; assay type: in vivo, human; conditions: cycle 1 day 15, single agent
smiles,measurement,setting,value
CC(F)(F)c1cc(F)ccc1-c1sc2cc(O)ccc2c1Oc1ccc(/C=C/C(=O)O)cc1 [LSZ102],Time to Cmax,[1]; discussion summary,approximately 2 hours
same,Median time to maximum concentration (Cmax),[1]; fasted conditions,2 to 3 h
same,"Discontinuations from study treatment: Adverse event, n (%)",[2]; in vivo,2 (2.6) n (%)
same,"Discontinuations from study treatment: Death, n (%)",[2]; in vivo,0 n (%)
same,"Deaths on treatment or within 30 days from the last dose, number",[2]; whole arm,5
same,"Participants with treatment-related serious AEs, number",[2]; whole arm,1
same,"Discontinuations from study treatment: Progressive disease, n (%)","[3]; human, in vivo",71 (91.0) n (%)
same,Clinical benefit rate (CBR),[3]; whole arm,7.8%
same,Objective response rate (ORR),[3]; whole arm,1.3%
same,"DLT: ALT increased, participants",[4]; 450 mg QD,1^b
same,"DLT: AST increased, participants",[4]; 450 mg QD,1^b
same,"DLT: Vomiting, participants",[4]; 600 mg QD,1
same,"DLT: Diarrhea, participants",[4]; 900 mg QD,2
same,"DLTs, participants","[4]; first 28-day cycle, whole arm",5%
same,Recommended dose for expansion: LSZ102 dose,[4]; in vivo,450 mg once daily
same,"Participants with ≥ 1 DLT, n (%)","[4]; total daily dose 200 mg, QD (n = 4)",0 n (%)
same,"Participants with ≥ 1 DLT, n (%)","[4]; total daily dose 400 mg, BID (n = 3)",0 n (%)
same,"Participants with ≥ 1 DLT, n (%)","[4]; total daily dose 400 mg, QD (n = 6)",0 n (%)
same,"Participants with ≥ 1 DLT, n (%)","[4]; total daily dose 450 mg, BID (n = 5)",0 n (%)
same,"Participants with ≥ 1 DLT, n (%)","[4]; total daily dose 600 mg (n = 28), QD (n = 23)",1 (3.6) n (%)
same,"Participants with ≥ 1 DLT, n (%)","[4]; total daily dose 600 mg, BID (n = 5)",0 n (%)
same,"Participants with ≥ 1 DLT, n (%)","[4]; total daily dose 900 mg, QD (n = 6)",2 (33.3) n (%)
same,Increase in LSZ102 exposure with a high-fat high-calorie meal,[5],~2 fold
same,Biopsy ER H-score change from screening,ER protein,trend toward dose-dependent ER degradation
